According to ChEMBL document CHEMBL1152327, “Cucurbitane-type triterpenoids from the stems of Cucumis melo” (J Nat Prod, 2009):
Active and inactive are the calls of the source. No cut-off for these calls is given here.

Experiments:
[1] = molecular target: Signal transducer and activator of transcription 3 (Homo sapiens) (UniProt P40763); assay: Inhibition of STAT3 upto 10 uM by Western blotting
How it was run: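 Phosphotyrosine Stat3 levels in treated cells, tested up to 10 µM. Cells washed in ice-cold PBS, lysed in SDS sample buffer, equal protein run on SDS-PAGE and transferred to PVDF. Blots blocked in 5% nonfat milk/TBST, then phospho-Stat3 and β-tubulin antibodies at 4 °C overnight, secondary 2 h room temperature, ECL detection. IC50 derived.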

Bel-7402 [2] = assay: Cytotoxicity against human Bel7402 cells upto 10 uM after 72 hrs by SRB assay; assay type: functional, cell-based
How it was run: (§1)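 A549/ATCC (human non-small-cell lung) or BEL-7402 (human hepatocellular) cells plated 24 h before treatment, then continuously exposed to a range of concentrations for 72 h. Cells fixed and stained with sulforhodamine B, bound dye solubilized in 10 mM Tris, absorbance read at 565 nm. IC50 derived.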

A549 [3] = assay: Cytotoxicity against human A549 cells upto 10 uM after 72 hrs by SRB assay; assay type: functional, cell-based; how it was run: as §1
A549 [4] = assay: Cytotoxicity against human A549 cells after 72 hrs by SRB assay; assay type: functional, cell-based; settings: A549, 72 h; how it was run: as §1
Bel-7402 [5] = assay: Cytotoxicity against human Bel7402 cells after 72 hrs by SRB assay; assay type: functional, cell-based; settings: Bel-7402, 72 h; how it was run: as §1

Chain of Signal transducer and activator of transcription 3 (Homo sapiens) (P40763 whole entry): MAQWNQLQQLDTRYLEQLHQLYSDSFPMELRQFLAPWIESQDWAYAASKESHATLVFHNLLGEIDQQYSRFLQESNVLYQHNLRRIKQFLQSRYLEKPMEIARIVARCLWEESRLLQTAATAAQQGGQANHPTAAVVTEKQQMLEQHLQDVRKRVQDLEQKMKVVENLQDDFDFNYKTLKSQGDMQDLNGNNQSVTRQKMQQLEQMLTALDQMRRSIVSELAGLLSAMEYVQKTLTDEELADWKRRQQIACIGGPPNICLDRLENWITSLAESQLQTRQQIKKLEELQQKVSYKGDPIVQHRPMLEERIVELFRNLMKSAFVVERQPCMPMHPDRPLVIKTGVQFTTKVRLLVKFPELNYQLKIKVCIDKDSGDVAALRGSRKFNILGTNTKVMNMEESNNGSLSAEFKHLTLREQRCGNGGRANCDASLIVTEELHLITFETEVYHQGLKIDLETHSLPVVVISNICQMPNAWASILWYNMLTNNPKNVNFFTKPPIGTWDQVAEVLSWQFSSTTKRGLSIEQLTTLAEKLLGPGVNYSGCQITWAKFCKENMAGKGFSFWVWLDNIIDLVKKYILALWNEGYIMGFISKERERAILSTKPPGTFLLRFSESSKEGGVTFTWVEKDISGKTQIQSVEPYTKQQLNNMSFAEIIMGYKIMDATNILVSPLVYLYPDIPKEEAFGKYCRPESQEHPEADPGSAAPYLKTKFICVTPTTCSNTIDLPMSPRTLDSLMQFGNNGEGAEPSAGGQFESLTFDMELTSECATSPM

Compound | inhibition [1] | Activity (Bel-7402 [2]) | Activity (A549 [3]) | IC50 (A549 [4]) | IC50 (Bel-7402 [5])
CC(=O)OC(C)(C)/C=C/C(=O)[C@](C)(O)[C@H]1[C@H](O)C[C@@]2(C)[C@@H]3CC=C4[C@@H](C[C@H](O[C@@H]5O[C@H](CO)[C@@H](O)[C@H](O)[C@H]5O)C(=O)C4(C)C)[C@]3(C)C(=O)C[C@]12C | inactive | inactive | inactive | – | –
CC(=O)[C@H]1[C@H](O)C[C@@]2(C)[C@@H]3CC=C4[C@@H](C[C@H](O)C(=O)C4(C)C)[C@]3(C)C(=O)C[C@]12C | inactive | inactive | inactive | – | –
C/C(=C\[C@@H]1C[C@](C)(O)[C@H]2[C@@H](C[C@@]3(C)[C@@H]4[C@@H](O)C=C5[C@@H](C[C@H](O[C@@H]6O[C@H](CO)[C@@H](O)[C@H](O)[C@H]6O)[C@H](O)C5(C)C)[C@]4(C)C(=O)C[C@]23C)O1)CO | inactive | inactive | inactive | – | –
CC1(C)C(=O)[C@@H](O)C[C@@H]2C1=CC[C@@H]1[C@@]2(C)C(=O)C[C@]2(C)[C@@H]([C@@](C)(O)C(=O)C[C@H](O)C(C)(C)O)[C@H](O)C[C@@]12C | inactive | inactive | inactive | – | –
CC(C)=CCC[C@@H](C)[C@H]1CC[C@@]2(C)[C@@H]3CC=C4[C@H](CCCC4(C)C)[C@H]3C(=O)C[C@]12C | inactive | inactive | inactive | – | –
CC(=O)[C@H]1[C@H](O)C[C@@]2(C)[C@@H]3CC=C4[C@@H](C[C@H](O[C@@H]5O[C@H](CO)[C@@H](O)[C@H](O)[C@H]5O)C(=O)C4(C)C)[C@]3(C)C(=O)C[C@]12C | inactive | inactive | inactive | – | –
CC(=O)OC(C)(C)/C=C/C(=O)[C@](C)(O)[C@H]1[C@H](O)C[C@@]2(C)[C@@H]3[C@@H](O)C=C4[C@@H](C[C@H](O)C(=O)C4(C)C)[C@]3(C)C(=O)C[C@]12C [7BETA-HYDROXYCUCURBITACIN B] | inactive | – | – | 3210 nM | 7590 nM
CC(=O)OC(C)(C)/C=C/C(=O)[C@](C)(O)[C@H]1[C@H](O)C[C@@]2(C)[C@@H]3CC=C4[C@H](C[C@H](O)C(=O)C4(C)C)[C@]3(C)C(=O)C[C@]12C [CUCURBITACIN B] | – | – | – | 10 nM | 8 nM
CC(C)(O)CCC(=O)[C@](C)(O)[C@H]1[C@H](O)C[C@@]2(C)[C@@H]3CC=C4[C@@H](CC(=O)[C@H](O)C4(C)C)[C@]3(C)C(=O)C[C@]12C | inactive | inactive | inactive | – | –
CC1(C)C(=O)[C@@H](O)C[C@@H]2C1=CC[C@@H]1[C@@]2(C)C(=O)C[C@]2(C)[C@@H]([C@@](C)(O)C(=O)CC(O)C(C)(C)O)[C@H](O)C[C@@]12C (some centres not stated) | inactive | inactive | inactive | – | –
CC(=O)OC(C)(C)/C=C/C(=O)[C@](C)(O)[C@H]1[C@H](O)C[C@@]2(C)[C@@H]3CC=C4[C@@H](C[C@H](O[C@@H]5O[C@H](CO)[C@@H](O)[C@H](O)[C@H]5O)C(=O)C4(C)C)[C@]3(CO)C(=O)C[C@]12C | inactive | inactive | inactive | – | –
CC(C)(O)CCC(=O)[C@](C)(O)[C@H]1[C@H](O)C[C@@]2(C)[C@@H]3CC=C4[C@@H](C[C@H](O)C(=O)C4(C)C)[C@]3(CO)C(=O)C[C@]12C | inactive | inactive | inactive | – | –
CC(=O)OC(C)(C)/C=C/C(=O)[C@](C)(O)[C@H]1[C@H](O)C[C@@]2(C)[C@@H]3CC=C4[C@@H](C[C@H](O)C(=O)C4(C)C)[C@]3(CO)C(=O)C[C@]12C [CUCURBITACIN A] | inactive | – | – | 400 nM | 300 nM
C/C(=C\C(O)C[C@](C)(O)[C@H]1[C@H](O)C[C@@]2(C)[C@@H]3CC=C4[C@@H](C[C@H](O)C(=O)C4(C)C)[C@]3(C)C(=O)C[C@]12C)CO (some centres not stated) | inactive | inactive | inactive | – | –
C/C(=C\[C@@H]1C[C@](C)(O)[C@H]2[C@@H](C[C@@]3(C)[C@@H]4[C@@H](O)C=C5[C@@H](C[C@H](O)[C@H](O)C5(C)C)[C@]4(C)C(=O)C[C@]23C)O1)CO | inactive | inactive | inactive | – | –
CC(=O)OC(C)(C)CCC(=O)[C@](C)(O)[C@H]1[C@H](O)C[C@@]2(C)[C@@H]3CC=C4[C@@H](C[C@H](O)C(=O)C4(C)C)[C@]3(C)C(=O)C[C@]12C | inactive | inactive | inactive | – | –
CC(C)(O)CCC(=O)[C@](C)(O)[C@H]1[C@H](O)C[C@@]2(C)[C@@H]3CC=C4[C@@H](C[C@H](O)C(=O)C4(C)C)[C@]3(C)C(=O)C[C@]12C | inactive | inactive | inactive | – | –
CC(=O)OC(C)(C)CCC(=O)[C@](C)(O)[C@H]1[C@H](O)C[C@@]2(C)[C@@H]3CC=C4[C@@H](CC(=O)[C@H](O)C4(C)C)[C@]3(C)C(=O)C[C@]12C | inactive | inactive | inactive | – | –
CC(=O)OC(C)(C)CCC(=O)[C@](C)(O)[C@H]1[C@H](O)C[C@@]2(C)[C@@H]3[C@@H](O)C=C4[C@@H](C[C@H](O)C(=O)C4(C)C)[C@]3(C)C(=O)C[C@]12C | inactive | inactive | inactive | – | –
CC(C)(O)/C=C/C(=O)[C@](C)(O)[C@H]1[C@H](O)C[C@@]2(C)[C@@H]3CC=C4[C@@H](C[C@H](O[C@@H]5O[C@H](CO)[C@@H](O)[C@H](O)[C@H]5O)C(=O)C4(C)C)[C@]3(C)C(=O)C[C@]12C | inactive | inactive | inactive | – | –
CC(C)(O)/C=C/C(=O)[C@](C)(O)[C@H]1[C@H](O)C[C@@]2(C)[C@@H]3CC=C4[C@@H](C[C@H](O)C(=O)C4(C)C)[C@]3(CO)C(=O)C[C@]12C | inactive | inactive | inactive | – | –
